High-throughput results (PubChem)
HTR1A agonist: human 5-HT1a receptor agonists, primary screen, cell-based, CHO, Ga15 NFAT-bla reporter; CHO 5-HT1a Ga15 NFAT-bla reporter, FRET ratio; 0% basal, 100% maximal reference agonist; activation, % at 10 µM; actives 0.56% (n = 65,000);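 active means activation above the screen-wide mean activation plus 3 SD, cut at about 19% in these data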
HTR1E antagonist: 5-HT1E receptor antagonists, primary screen, cell-based, HTS | 5-hydroxytryptamine receptor 1E (Homo sapiens), P28566 | CHO 5-HT1E Ga15 NFAT-bla reporter, FRET, antagonist | inhibition, % at 6 µM | actives 0.99% (n = 65,000);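 active means inhibition above a set limit, the mean inhibition across every tested compound plus 3 SD, cut at about 29% in these data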;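 further: signal is the 460 over 535 nm emission ratio of beta-lactamase substrate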
S1P1 ag-PAM: S1P1 agonists and agonism potentiators, primary screen, cell-based, primary and confirmation screens, CRE-bla reporter. Sphingosine 1-phosphate receptor 1 (Homo sapiens), P21453. S1P1 CRE-bla cells, forskolin, beta-lactamase FRET, potentiator mode; S1P1 agonist co-added at EC20, 2 nM; 100% = saturating reference agonist, 0% = basal. activation, % at 9.5 µM. actives 0.57% (n = 56,000). AID 449, 2006;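 active means activation above a cutoff set at the mean activation of all tested compounds plus 3 SD, cut at about 54% in these data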;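 further: forskolin at 4 µM as EC80 and the EC20 agonist is SEW2871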
5-HT1A blocker: human 5-HT1a receptor antagonists, primary screen, cell-based, CHO, Ga15 NFAT-bla reporter. 5-hydroxytryptamine receptor 1A (Homo sapiens), P08908. CHO 5-HT1a Ga15 NFAT-bla reporter, antagonist mode. inhibition, % at 10 µM. actives 0.68% (n = 62,000). AID 612, 2007;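 active means inhibition above the mean of all tested compounds plus 3 SD, cut at about 43% in these data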;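 further: receptor stimulated by 5-CT agonist at 100 nM near EC80; beta-lactamase reporter measured by ratiometric fluorescence of a cleavable substrate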
S1P3 agonist: human S1P3 receptor agonists, primary screen, cell-based, primary and confirmation, NFAT-BLA reporter; Sphingosine 1-phosphate receptor 3 (Homo sapiens), Q99500; S1P3 NFAT-BLA reporter cells, agonism, FRET ratio; relative to 1 µM S1P, basal subtracted; activation, % at 4.5 µM; actives 0.1% (n = 60,000); AID 373, 2006;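 active means activation above the screen-wide mean plus 3 SD, cut at about 4.5% in these data, passing the limit was not always enough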
Target sequence (Q99500 whole entry, looked up): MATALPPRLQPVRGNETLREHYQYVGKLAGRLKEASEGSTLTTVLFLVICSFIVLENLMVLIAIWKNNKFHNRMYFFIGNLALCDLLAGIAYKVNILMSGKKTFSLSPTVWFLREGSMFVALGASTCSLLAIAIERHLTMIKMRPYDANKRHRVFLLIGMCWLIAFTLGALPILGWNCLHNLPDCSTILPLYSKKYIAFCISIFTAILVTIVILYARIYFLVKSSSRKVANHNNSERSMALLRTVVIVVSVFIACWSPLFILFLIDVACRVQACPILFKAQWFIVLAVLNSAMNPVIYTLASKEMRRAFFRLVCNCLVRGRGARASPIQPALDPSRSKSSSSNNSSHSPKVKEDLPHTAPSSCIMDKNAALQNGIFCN
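Assay system: CHO cells stably expressing human S1P3, Gα16 and NFAT-β-lactamase reporter. Timing: overnight plating, 4 h compound 37 °C, 2 h substrate RT. Signal: β-lactamase FRET emission ratio 460/535 nm. Measure: percent activation versus median 1 µM S1P response, basal-subtracted, per plate. Repeats: primary screen single test, confirmation screen in triplicate.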
5HT1E ag: 5-HT1E receptor agonists, primary screen, cell-based, HTS; 5-hydroxytryptamine receptor 1E (Homo sapiens), P28566; CHO 5-HT1E Ga15 NFAT-bla reporter, FRET; 0% DMSO wells, 100% control agonist wells; actives 0.69% (n = 65,000); activation, % at 6 µM;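 active means activation above a set limit, the screen-wide mean activation plus 3 SD, cut at about 8.5% in these data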
Each line names hits and unclear results; the compound was inactive in the other large screens. The list is not random: actives were taken first. Their share in the collection is about 2.9%.

CCN(CCCc1ccccc1)CCCc1ccccc1	5HT1E ag 31 (no result: 5-HT1A blocker)
CCCCCOC(=O)c1[nH]c2c(c1C)C(=O)CC(c1ccco1)C2 (configuration not stated)	HTR1E antagonist 82, 5-HT1A blocker 66
COC(=O)c1cc(OC)c(OC)cc1NC(=O)C1CCC(=O)N1S(=O)(=O)c1ccc(C)cc1 (configuration not stated)	HTR1E antagonist 36
CCn1cnc2sc(C(=O)N(Cc3ccc(N(C)C)cc3)Cc3ccco3)c(C)c2c1=O	HTR1E antagonist 40
CC(C)CNC(=O)c1cccc(NC(=O)c2ccc(NC(=O)c3ccco3)cc2)c1	none
N#Cc1ccc(CN2CCN(C(=O)c3ccccc3)CC2)c(Cl)c1	none
O=C(Nc1ccc(N2CCOCC2)c(Cl)c1)c1cccnc1	none
CCn1c(=O)c(C(=O)Nc2nc3ccccc3[nH]2)c(O)c2ccccc21	HTR1E antagonist 64, 5-HT1A blocker 57
Cc1c(C(=O)OCC(=O)c2c(N)n(CC(C)C)c(=O)n(C)c2=O)oc2ccccc12	5-HT1A blocker 43
c1cc(CSc2nnc(-c3ccc4c(c3)OCO4)o2)ccn1	none
Brc1ccc2ncnc(Nc3ccc(N4CCOCC4)cc3)c2c1	S1P1 ag-PAM 61
CC(=O)n1cc(C2C(=O)CCCC2=O)c2ccccc21	none
COc1cc(S(=O)(=O)N2CCN(c3ccccc3F)CC2)ccc1Cl	HTR1A agonist 21
COCCn1c(SCC(=O)NCC2CCCO2)nc2c(c1=O)SC(C)C2 (configuration not stated)	none
O=C(Cn1ccc2ccccc2c1=O)NCCC(=O)NC1CCN(Cc2ccccc2)CC1	5HT1E ag 11
Cn1nnnc1Sc1ncnc2scc(-c3ccc(F)cc3)c12	HTR1E antagonist 48
CCc1nnc(NC(=O)Cn2nc(-c3ccccc3OC)ccc2=O)s1	none
COc1cccc(OC)c1OCC(O)CN1CCN(c2ccccc2)CC1 (configuration not stated)	5-HT1A blocker 45.4
Cc1ccccc1CS(=O)(=O)CCC(=O)NCCCN1CCN(c2ccccc2F)CC1	none
Cc1ccc2[nH]c(=O)c(C(c3nnnn3C3CCCC3)N(Cc3cccnc3)Cc3ccco3)cc2c1 (configuration not stated)	HTR1A agonist 98.3
CCOC(=O)Nc1ccc2c(c1)N(C(=O)CCN(C)C)c1ccccc1S2	5-HT1A blocker 46
COc1ccc(-c2noc(CSc3ccccc3)n2)cc1OC	none
CC1(C)SC2[C@H](NC(=O)C(NC(=O)N3CCNC3=O)c3ccccc3)C(=O)N2C1C(=O)O (some centres not stated)	none (no result: 5-HT1A blocker)
c1ccc(Nc2cc(-c3ccccc3)nc3ncnn23)cc1	none
CC(C)c1ccc(NC(=O)C2CC(=O)N=C(N)S2)cc1 (configuration not stated)	none
O=C(CSc1n[nH]c(=O)n1C1CC1)Nc1cc(Cl)ccc1Oc1ccccc1	none
Cc1nc(Cc2nnc(SCc3nc(N)nc(Nc4ccccc4C)n3)o2)cs1	none (no result: S1P1 ag-PAM, S1P3 agonist)
O=c1cc(-c2ccccc2)[nH]c2ccccc12	HTR1E antagonist 53
CC1(C)CC(=O)C(C=NCc2ccc3c(c2)OCO3)=C(O)C1	none
COc1cc(OC)cc(-c2nnc(SCc3c(F)cccc3Cl)o2)c1	none
COCCOC(=O)c1[nH]c2c(c1C)C(=O)CC(c1cc(OC)ccc1OC)C2 (configuration not stated)	none
C=CCn1c(-c2cccs2)nc2ccccc21	none
O=C(Nc1ncc(Br)s1)C(Cc1ccccc1)n1cccc1 (configuration not stated)	S1P1 ag-PAM 99
COc1ccc(C2N(c3ccc(F)cc3)C(=O)C3CCCN32)cc1 (configuration not stated)	HTR1E antagonist 88
O=C1CC(NCc2ccncc2)C(=O)N1c1ccc(Cl)cc1 (configuration not stated)	none (no result: 5-HT1A blocker)
COC(=O)c1[nH]c2cc(C)ccc2c1NC(=O)CN1CCCc2ccccc21	HTR1A agonist 264.9
CC(=O)Nc1cc(OC(C)=O)c2nonc2c1OC(C)=O	HTR1E antagonist 103, S1P1 ag-PAM 98, 5-HT1A blocker 78
CCOC(=O)C1CCN(CC(=O)Nc2c(C(=O)OC)[nH]c3ccc(Cl)cc23)CC1	HTR1E antagonist 28.7
CC(=O)Nc1ccc(C(=O)n2nc(C)cc2C)cc1	none
COCCn1c(=S)[nH]c2ccc(N(C)C)cc2c1=O	none
CCCCN(CC)Cc1ccc(CNC(=O)Nc2ccc(OC)cc2OC)o1	5HT1E ag 52
Cc1c(C)[n+](=O)c2c(n1[O-])CCCCC2	5HT1E ag 23
O=C(NCc1nc(-c2ccccc2)no1)c1ccc2c(c1)OCO2	none
CCOC(=O)CNC(=O)Cn1cnc2sc(C)c(S(=O)(=O)N3CCC(C)CC3)c2c1=O	HTR1A agonist 60 (no result: S1P1 ag-PAM, S1P3 agonist)
CC(C)C1N(c2ccccc2)C(N)=C(C#N)C1(C#N)C#N (configuration not stated)	HTR1E antagonist 33
CCOC(=O)c1ccccc1NC(=O)c1ccc(NS(C)(=O)=O)cc1	HTR1E antagonist 34 (no result: S1P1 ag-PAM)
COc1ccc(S(=O)(=O)N2CC3C4C=CC(C4)C3C2)cc1 (configuration not stated)	none
Cc1oc(-c2cccc(Cl)c2)nc1CN1CCCC(C(=O)NC(C)c2ccc3c(c2)OCCO3)C1 (configuration not stated)	none
Cc1cccc(-n2ncc3c(NCc4ccco4)ncnc32)c1	HTR1E antagonist 33 (no result: 5-HT1A blocker)
O=C(COc1ccc2c(c1)CCC2)N1CCc2ccccc21	none
